Calls of active or inactive are those of the source. The calls are words filed in the database; no cut-off is given here.
How the values were obtained:
[1] = test system: Norovirus; assay: Antiviral activity against human norovirus infected in human HG23 cells assessed as inhibition of viral replication at 10 uM after 3 days by qRT-PCR analysis relative to control; assay type: functional; set-up: scale not given: the % may be the effect or the level left
[2] = Cytotoxicity against human HG23 cells assessed as cell viability at 10 uM after 3 days by tetrazolium dye based assay relative to control; conditions: read-out: Activity
Summary of the method: (§1)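 HG23 cells were treated with DMSO or compound for 3 days, at 10 μM for single-point testing or across a dose range for CC50. Viability was read with a tetrazolium salt (EZ-CYTOX) reagent. Values are means of the most representative triplicate experiment with standard deviations.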

[3] = Cytotoxicity against human HG23 cells assessed as reduction in cell viability after 3 days by tetrazolium dye based assay; summary of the method: as §1
[4] = test system: Norovirus; assay: Antiviral activity against human norovirus infected in human HG23 cells assessed as inhibition of viral replication after 3 days by qRT-PCR analysis; assay type: functional, organism-based; conditions: HG23, 72 h
[5] = Therapeutic index, ratio of CC50 for cytotoxicity against human HG23 cells harboring human norovirus replicons to EC50 for antiviral activity against norovirus infected in human HG23 cells; assay type: toxicity, cell-based; conditions: read-out: Ratio CC50/EC50
[6] = test system: Norovirus; assay: Antiviral activity against human norovirus infected in HG23 cells assessed as inhibition of neomycin phosphotransferase protein expression after 3 days by Western blot analysis; assay type: functional, organism-based; conditions: HG23, 72 h
Summary of the method: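 HG23 replicon cells were given DMSO or increasing compound concentrations for 3 days. Whole-cell RIPA extracts were quantified by Bradford assay and equal protein amounts run on SDS-PAGE. Blots on PVDF were probed with rabbit anti-neomycin phosphotransferase (1:500), with anti-HSF-1 (1:1000) on blots. EC50 came from dose-response; values are means of a representative triplicate experiment.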

[7] = molecular target: T1, Heat shock factor protein 1 (Homo sapiens) (UniProt Q00613); assay: Activation of HSF-1 in human HG23 cells transfected with human norovirus after 72 hrs by dual-luciferase reporter gene assay; assay type: cell-based
T1 sequence (whole entry): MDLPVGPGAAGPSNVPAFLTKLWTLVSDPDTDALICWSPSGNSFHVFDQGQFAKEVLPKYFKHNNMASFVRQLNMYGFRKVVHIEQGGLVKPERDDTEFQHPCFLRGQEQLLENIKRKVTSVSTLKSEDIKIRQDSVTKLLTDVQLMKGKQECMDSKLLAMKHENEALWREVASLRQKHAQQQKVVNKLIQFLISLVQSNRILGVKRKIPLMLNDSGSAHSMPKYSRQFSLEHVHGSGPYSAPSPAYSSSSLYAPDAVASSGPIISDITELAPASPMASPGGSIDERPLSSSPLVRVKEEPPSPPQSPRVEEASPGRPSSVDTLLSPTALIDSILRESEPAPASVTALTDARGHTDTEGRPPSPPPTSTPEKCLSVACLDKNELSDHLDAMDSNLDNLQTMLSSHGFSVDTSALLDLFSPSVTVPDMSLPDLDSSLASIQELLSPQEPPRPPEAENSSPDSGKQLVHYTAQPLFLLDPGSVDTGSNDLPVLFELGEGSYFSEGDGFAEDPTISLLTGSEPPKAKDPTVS
Summary of the method: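 HG23 cells carrying the NV replicon were transfected with a Cignal finder reporter array and then given DMSO or 10 μM test compound for 72 h. Luciferase activity for each pathway was read with a dual-luciferase reagent.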

[8] = test system: Norovirus GII.4; assay: Inhibition of norovirus GII.4 RNA-dependent RNA polymerase using poly(C)RNA as substrate incubated for 10 mins and measured after 15 mins by picogreen staining based assay
Summary of the method: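 Recombinant human norovirus GII.4 Sydney 2012 RdRp (400 ng) was preincubated with compound (10 μM) or DMSO (0.5% v/v) for 10 min at 25 °C. It was then added to 5 μM rGTP, 6 μg/mL poly(C), 2.5 mM MnCl₂, 5 mM DTT, 0.01% BSA and 0.005% Tween 20 in 20 mM Tris-HCl pH 7.5. After 15 min at 25 °C, reactions were stopped with 10 mM EDTA and dsRNA quantified by PicoGreen fluorescence (ex 480/em 520). Two independent experiments were run in triplicate.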

[9] = Metabolic stability in human liver microsomes assessed as compound remaining at 1 uM preincubated for 5 mins followed by NADPH addition and measured after 30 mins by LC-MS/MS analysis relative to control; assay type: ADME, Microsome; conditions: read-out: Stability
Summary of the method: (§2)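 Human or mouse liver microsomes (0.5 mg/ml) in 0.1 M phosphate buffer pH 7.4 were preincubated with compound at 1 μM for 5 min at 37 °C. An NADPH regeneration system was then added or omitted, and incubation continued 30 min at 37 °C. Reactions were stopped with acetonitrile containing internal standard. Parent compound remaining was measured by LC-MS/MS (C18 column, 0.1% formic acid water/acetonitrile).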

[10] = Metabolic stability in human liver microsomes assessed as compound remaining at 1 uM after 30 mins in absence of NADPH by LC-MS/MS analysis relative to control; assay type: ADME, Microsome; conditions: read-out: Stability; summary of the method: as §2
[11] = Metabolic stability in mouse liver microsomes assessed as compound remaining at 1 uM preincubated for 5 mins followed by NADPH addition and measured after 30 mins in presence of NADPH relative to control; assay type: ADME, Microsome; conditions: read-out: Stability; summary of the method: as §2
[12] = Metabolic stability in mouse liver microsomes assessed as compound remaining at 1 uM after 30 mins in absence of NADPH by LC-MS/MS analysis relative to control; assay type: ADME, Microsome; conditions: read-out: Stability; summary of the method: as §2

SMILES | Activity [1] [%] | viability at 72 h, 10 µM [2] [%] | also measured
C=Cc1c(OC)cc(/C=C/c2ccc(C(F)(F)F)cc2)cc1OC | 19.4 | 97.5 | CC50 at 72 h [3]: > 10 µM; EC50 [4]: 4.4 µM; selectivity ratio [5]: > 2.2; EC50 [6]: 8 µM
COc1cc(/C=C/c2cc(OC)cc(OC)c2)cc(OC)c1 | 119 | 99.2 | 
C#CCOC(=O)c1ccc(/C=C/c2cc(OC)c(C=C)c(OC)c2)cc1 | 71.3 | 103 | 
C=Cc1c(OC)cc(/C=C/c2ccc(C(=O)N3CCN(Cc4ccc(OC)cc4)CC3)cc2)cc1OC | 30.4 | 21.5 | 
C=Cc1ccc(/C=C/c2cc(OC)cc(OC)c2)cc1 | 77.1 | 138 | 
C=Cc1c(OC)cc(/C=C/c2ccc(C(=O)OCc3ccc(F)cc3)cc2)cc1OC | 36 | 101 | 
C[C@@]1(O)[C@H](O)[C@@H](CO)O[C@H]1n1ccc(N)nc1=O | 24.8 | 78.5 | CC50 at 72 h [3]: 12.2 µM; EC50 [4]: 4 µM; selectivity ratio [5]: 3.1; EC50 [6]: 4.8 µM; Activity [7]: Active
C=Cc1c(OC)cc(CCc2ccc(C(=O)N3CCN(Cc4ccc(C(F)(F)F)cc4)CC3)cc2)cc1OC | 132.1 | 77.3 | 
C=Cc1c(OC)cc(/C=C/c2cc(OC)cc(OC)c2)cc1OC | 43.4 | 99.6 | 
C=CCNC(=O)c1ccc(/C=C/c2cc(OC)c(C=C)c(OC)c2)cc1 | 62.4 | 91.6 | 
C=Cc1c(OC)cc(/C=C/c2ccc(C(=O)O)cc2)cc1OC | 81.3 | 112 | 
C=Cc1c(OC)cc(/C=C/c2cccc(C(F)(F)F)c2)cc1OC | 66.6 | 98.4 | 
COc1cc(/C=C/c2cc(OC)c(CCO)c(OC)c2)cc(OC)c1 | 272.8 | 99.8 | 
C=Cc1c(OC)cc(/C=C/c2ccc(C(=O)OCc3ccccc3)cc2)cc1OC | 134.9 | 106 | 
C=Cc1c(OC)cc(/C=C/c2ccccc2C(F)(F)F)cc1OC | 83.2 | 99.7 | 
C=Cc1c(OC)cc(/C=C/c2ccc(C(=O)NCCc3ccccn3)cc2)cc1OC | 13.5 | 96.3 | CC50 at 72 h [3]: > 100 µM; EC50 [4]: 1.44 µM; selectivity ratio [5]: > 69; EC50 [6]: 1.97 µM; inhibition [8]: inactive; remaining at 0.5 h, 1 µM [9]: 44.1%; remaining at 0.5 h, 1 µM [10]: > 100%; remaining at 0.5 h, 1 µM [11]: 38.3%; remaining at 0.5 h, 1 µM [12]: 83.1%
C=Cc1c(OC)cc(/C=C/c2ccc(C(=O)Nc3ccc(C(F)(F)F)cc3)cc2)cc1OC | 70.8 | 92.5 | 
C=Cc1c(OC)cc(/C=C/c2ccc(C(=O)N3CCN(Cc4ccc(F)cc4)CC3)cc2)cc1OC | 12.1 | 55.7 | 
C=Cc1c(OC)cc(/C=C/c2ccc(C(=O)NCc3ccco3)cc2)cc1OC | 33.8 | 109 | 

SMILES | Activity [1] [%] | viability at 72 h, 10 µM [2] [%] | also measured
COc1cc(/C=C/c2cc(O)c(CCO)c(O)c2)cc(OC)c1 | 200.8 | 99 | 
C=Cc1c(OC)cc(/C=C/c2ccc(OCOC)cc2)cc1OC | 165.7 | 97.5 | 
CCc1c(OC)cc(/C=C/c2cc(OC)cc(OC)c2)cc1OC | 94 | 69.3 | 
C=Cc1c(OC)cc(/C=C/c2ccc(C(=O)NCCc3ccc(O)cc3)cc2)cc1OC | 40.8 | 103 | 
OCCc1ccc(/C=C/c2ccccc2)cc1 | 43.2 | 101 | 
C=Cc1c(OC)cc(/C=C/c2ccc(C(=O)N3CCN(C(C)C)CC3)cc2)cc1OC | 55.3 | 60.5 | 
C=Cc1c(OC)cc(/C=C/c2ccc(C(=O)NCCc3ccncc3)cc2)cc1OC | 15.4 | 100 | CC50 at 72 h [3]: > 100 µM; EC50 [4]: 2 µM; selectivity ratio [5]: > 50; EC50 [6]: 0.71 µM; inhibition [8]: inactive; remaining at 0.5 h, 1 µM [9]: 20%; remaining at 0.5 h, 1 µM [10]: 92.1%; remaining at 0.5 h, 1 µM [11]: 67.7%; remaining at 0.5 h, 1 µM [12]: 88.4%
C=Cc1c(OC)cc(/C=C/c2ccc(C(=O)OC)cc2)cc1OC | 58.2 | 111 | 
COc1cc(/C=C/c2cc(OC)c(Br)c(OC)c2)cc(OC)c1 | 184.9 | 99.7 | 
C=Cc1c(OC)cc(/C=C/c2ccc(C(=O)N3CCN(CCO)CC3)cc2)cc1OC | 110.4 | 93.3 | 
COc1ccc(CCN(C)CCCC(C#N)(c2ccc(OC)c(OC)c2)C(C)C)cc1OC (stereo not given) [VERAPAMIL] |  |  | remaining at 0.5 h, 1 µM [9]: 13.6%
C=Cc1ccc(/C=C/c2ccccc2)cc1 | 26.5 | 102 | 
Brc1ccc(/C=C/c2ccccc2)cc1 | 54.5 | 130 | 
C=Cc1c(OC)cc(/C=C\c2ccc(C(=O)N3CCN(Cc4ccc(C(F)(F)F)cc4)CC3)cc2)cc1OC | 64.9 | 90.9 | 
C=Cc1c(OC)cc(/C=C/c2ccc(F)cc2)cc1OC | 38.4 | 93.2 | 
C=Cc1c(OC)cc(/C=C/c2ccc(C(=O)OCc3ccc(C(F)(F)F)cc3)cc2)cc1OC | 58.4 | 109 | 
C=Cc1c(OC)cc(/C=C/c2ccc(C(=O)NCCc3ccccc3)cc2)cc1OC | 28.4 | 99.7 | 
C=Cc1c(OC)cc(/C=C/c2ccc(C(=O)NCCc3c[nH]c4ccccc34)cc2)cc1OC | 46.6 | 106 | 

From ChEMBL document CHEMBL4311988, “Identification of novel non-nucleoside vinyl-stilbene analogs as potent norovirus replication inhibitors with a potential host-targeting mechanism” (Eur J Med Chem, 2019)
